Source: paper PMC11608545 (International Journal of Nanomedicine, 2024)
≈ marks a conversion by molar mass, not a printed value.

How the values were obtained:
MV4-11 = test: Antiproliferative activity, MTT assay; type: cell-based, human; conditions: for calculated selectivity index SI: IC50 MCF-10A / IC50 MV4-11; for IC50: MV4-11, 72 h
A-549 = test: Antiproliferative activity, SRB assay; type: cell-based, human; conditions: for calculated selectivity index SI: IC50 MCF-10A / IC50 A-549
PC-3 = test: Antiproliferative activity, SRB assay; type: cell-based, human; conditions: for calculated selectivity index SI: IC50 MCF-10A / IC50 PC3
MDA-MB-468 = test: Antiproliferative activity, SRB assay; type: cell-based, human; conditions: for calculated selectivity index SI: IC50 MCF-10A / IC50 MDA-MB-468; for IC50: MDA-MB-468, 72 h
MCF-7 = test: Antiproliferative activity, SRB assay; type: cell-based, human; conditions: for calculated selectivity index SI: IC50 MCF-10A / IC50 MCF-7
MCF-10A = test: cells; type: cell-based, human
MV4-11 cells [1] = test: Cell cycle analysis; type: cell-based, human; conditions: MV4-11, 72 h, 1.5 × IC50
MDA-MB-468 cells = test: Cell cycle analysis; type: cell-based, human; conditions: MDA-MB-468, 72 h, 1.5 × IC50
MV4-11 cells [2] = test: Apoptosis determination by Annexin V staining; type: cell-based, human; conditions: MV4-11, 1.5 × IC50
[3] = test system: caspase-3/7 in MV4-11 cells; test: Caspase-3/7 activity determination; type: cell-based, human; conditions: MV4-11, 24 h or 72 h, 1.5 × IC50
[4] = test system: caspase-3/7 in MDA-MB-468 cells; test: Caspase-3/7 activity determination; type: cell-based, human; conditions: MDA-MB-468, 24 h or 72 h, 1.5 × IC50
[5] = background statement, no reference given, cited from earlier work
[6] = test system: selected cancer cell lines (MV4-11, A549, PC-3, MDA-MB-468, MCF-7); test: Antiproliferative activity, all studied cancer cell lines together; type: cell-based, human; conditions: read-out: IC50 values, range over all studied cancer cell lines; 72 h
Summary of the method: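 Cells were seeded 24 h before treatment at 0.5×10^4 (A549), 0.75×10^4 (MDA-MB-468, MCF-7) or 1×10^4 (PC-3, MV4-11) cells/well. They were exposed 72 h to test compound at 1–625 μM in medium; loaded nanocarrier was dosed by encapsulated conjugate. Read-out was MTT (MV4-11) or SRB (others). Triplicates, 3–5 independent runs; IC50 per run, mean ± SD.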

[7] = SRB, n.a. = not active in the range concentration (5–625 μM)

Row | IC50 (MV4-11; MTT) | IC50 (A-549; A-549, 72 h, SRB) | IC50 (PC-3; PC3, 72 h, SRB) | IC50 (MDA-MB-468; [7]) | IC50 (MCF-7; MCF-7, 72 h, SRB) | SMILES | calculated selectivity index SI (MV4-11) | calculated selectivity index SI (A-549) | calculated selectivity index SI (PC-3) | calculated selectivity index SI (MDA-MB-468) | calculated selectivity index SI (MCF-7) | also measured
1 | 268 ± 34.3 µM | 233 ± 108 µM | 233 ± 0.6 µM | 281 ± 35.9 µM | 276 ± 134 µM | CCCCCCCCCCCCCCCC(=O)OC[C@H](COP(=O)([O-])OCC[N+](C)(C)C)OC(=O)Cc1c(C)n(C(=O)c2ccc(Cl)cc2)c2ccc(OC)cc12 [PA-IND-PC, 1-palmitoyl-2-indomethacinoyl-sn-glycero-3-phosphocholine] | 1.16 | 1.33 | 1.33 | 1.10 | 1.12 | –
2 | 430 ± 104 µM | 423 ± 84.1 µM | 563 ± 75.1 µM | – | 424 ± 14.4 µM | CCCCCCCCCCCCCCCC(=O)O[C@H](COC(=O)Cc1c(C)n(C(=O)c2ccc(Cl)cc2)c2ccc(OC)cc12)COP(=O)([O-])OCC[N+](C)(C)C [IND-PA-PC, 1-indomethacinoyl-2-palmitoyl-sn-glycero-3-phosphocholine] | – | – | – | – | – | –
3 | 160 ± 59.7 µM | 201 ± 23.5 µM | 209 ± 18.3 µM | 214 ± 46.1 µM | 230 ± 10.3 µM | CCCCCCCCCCCCCCCCCC(=O)O[C@H](COC(=O)Cc1c(C)n(C(=O)c2ccc(Cl)cc2)c2ccc(OC)cc12)COP(=O)([O-])OCC[N+](C)(C)C [IND-SA-PC, 1-indomethacinoyl-2-stearoyl-sn-glycero-3-phosphocholine] | 1.90 | 1.51 | 1.46 | 1.42 | 1.33 | –

Continued, compound first:

Row | SMILES | IC50 (MV4-11; MTT) | IC50 (A-549; A-549, 72 h, SRB) | IC50 (PC-3; PC3, 72 h, SRB) | IC50 (MDA-MB-468; [7]) | IC50 (MCF-7; MCF-7, 72 h, SRB) | calculated selectivity index SI (MV4-11) | calculated selectivity index SI (A-549) | calculated selectivity index SI (PC-3) | calculated selectivity index SI (MDA-MB-468) | calculated selectivity index SI (MCF-7) | also measured
4 | COc1ccc2c(c1)c(CC(=O)OC[C@@H](O)COP(=O)([O-])OCC[N+](C)(C)C)c(C)n2C(=O)c1ccc(Cl)cc1 [IND-LPC, 1-indomethacinoyl-2-hydroxy-sn-glycero-3-phosphocholine] | 3.1 ± 0.5 µM | 27.2 ± 4.9 µM | 14.4 ± 2.9 µM | 2.7 ± 0.5 µM | 7.9 ± 0.7 µM | 2.23 | 0.25 | 0.48 | 2.56 | 0.87 | fold lower IC50 than free IND (MV4-11; MV4-11): 66 fold; fold lower IC50 than free IND (MDA-MB-468; MDA-MB-468): 100 fold; times more active against MDA-MB-468 than MCF-7 (MDA-MB-468; MDA-MB-468 vs MCF-7): 3 times; toxicity towards MCF-10A at the active doses (MCF-10A; at 3.1 μM and 2.7 μM): not toxic; effect on cell cycle / cell death (MV4-11 cells [1]): strongly induced cell death; effect on cell cycle / cell death (MDA-MB-468 cells): strongly induces breast cancer cell death; effect on number of apoptotic (AnV+/PI+) cells (MV4-11 cells [2]): slightly increased; caspase-3/7 activation [3]: higher level after 24 h than 72 h; caspase-3/7 activation [4]: higher level after 24 h than 72 h
5 | COc1ccc2c(c1)c(CC(=O)O)c(C)n2C(=O)c1ccc(Cl)cc1 [IND, indomethacin, reference compound] | – | – | – | – | – | – | – | – | – | – | IC50 (MV4-11; Homo sapiens): 204 ± 41.5 µM; IC50 (A-549; Homo sapiens, A549, 72 h): 121 ± 31.6 µM; IC50 (PC-3; Homo sapiens, PC-3, 72 h): 160 ± 61.5 µM; IC50 (MDA-MB-468; Homo sapiens): 270 ± 56.3 µM; IC50 (MCF-7; Homo sapiens, MCF7, 72 h): 187 ± 19.4 µM; IC50 (MCF-10A; Homo sapiens, MCF-10A, 72 h): 191 ± 11.4 µM; Biopharmaceutical Classification System (BCS) class [5]: Class II; water solubility ([5]; pH7): 105.2 µg/mL (≈ 294 µM)
6 | CCCCCCCC/C=C\CCCCCCCC(=O)OC[C@H](COP(=O)([O-])OCC[N+](C)(C)C)OC(=O)Cc1c(C)n(C(=O)c2ccc(Cl)cc2)c2ccc(OC)cc12 [OA-IND-PC, 1-oleoyl-2-indomethacinoyl-sn-glycero-3-phosphocholine] | 56.3 ± 0.8 µM | 53.8 ± 1.2 µM | 58 ± 11.9 µM | 56.4 ± 0.6 µM | 59.8 ± 2.1 µM | 1.80 | 1.89 | 1.75 | 1.80 | 1.70 | IC50 [6]: 33.5 to 67.5 µM; effect on cell cycle / cell death (MV4-11 cells [1]): strongly induced cell death; effect on cell cycle / cell death (MDA-MB-468 cells): stopped the cell cycle in the G0/G1 phase, but did not induce cell death; effect on number of apoptotic (AnV+/PI+) cells (MV4-11 cells [2]): slightly increased; caspase-3/7 activation [3]: strongly increased caspase activity in MV4-11 cells after 72 h
7 | CCCCCCCCCCCCCCCCCC(=O)OC[C@H](COP(=O)([O-])OCC[N+](C)(C)C)OC(=O)Cc1c(C)n(C(=O)c2ccc(Cl)cc2)c2ccc(OC)cc12 [SA-IND-PC, 1-stearoyl-2-indomethacinoyl-sn-glycero-3-phosphocholine] | 329 ± 34.6 µM | 243 ± 15.7 µM | 230 ± 15.8 µM | 289 ± 12.2 µM | 288 ± 22.2 µM | 1.64 | 2.22 | 2.34 | 1.87 | 1.87 | –
